{"data": "Measurements pooled from the literature", "target": "Myosin-IIIa (MYO3A, Homo sapiens, UniProt Q8NEV4)", "note": "Each line is one published result; the experiments were not run side by side."}
{"SMILES": "c1ccc(N2CCN(Cc3nc4ccccc4[nH]3)CC2)nc1", "observed": "binding", "method": "competition with immobilised ligand", "concentration": "1 µM", "remaining binding": "100%"}
{"SMILES": "CNC(=O)[C@@H]1CC[C@@H](n2c(-c3ccc4cnccc4c3)nc3ccc(C(=O)NCc4cccc(C(N)=O)c4)cc32)C1", "observed": "binding", "method": "competition with immobilised ligand", "concentration": "1 µM", "remaining binding": "100%"}
{"SMILES": "c1cnn2ncc(-c3ccnc(N4CCC45COC5)n3)c2c1", "observed": "binding", "concentration": "1 µM", "remaining binding": "55%"}
{"SMILES": "Cc1cnc(Nc2ccc(C(=O)N3CCC(N4CCCC4)CC3)cc2)nc1-c1cc2ccccc2s1", "observed": "binding", "method": "competition with immobilised ligand", "concentration": "1 µM", "remaining binding": "85%"}
{"SMILES": "FC(F)(F)c1ccc2c(c1)nc(-c1cccnc1)n2C1CC1", "observed": "cell-free assay", "method": "competition with immobilised ligand", "concentration": "1 µM", "remaining binding": "100%"}
{"SMILES": "COc1ncc2cc3ccccc3nc2c1C#N", "observed": "binding", "method": "competition with immobilised ligand", "concentration": "5 µM", "remaining binding": "100%"}
{"SMILES": "Cc1c(NC(=O)c2cc(C(N)=O)nc3cc(F)ccc23)c(C(F)(F)F)nn1Cc1ccc(C#N)cc1", "observed": "binding", "method": "competition with immobilised ligand", "concentration": "1 µM", "remaining binding": "91%"}
{"SMILES": "O=C(NCCCN1CCOCC1)c1ccc(Nc2nccc(-c3cc4ccccc4s3)n2)cc1", "observed": "binding", "method": "competition with immobilised ligand", "concentration": "1 µM", "remaining binding": "87%"}
{"SMILES": "C=CC(=O)N1CCC(C(=O)NCC(=O)N2CCN(c3nc(-c4cnc(N)nc4C(F)F)nc(N4CCOCC4)n3)CC2)CC1", "observed": "binding", "method": "competition with immobilised ligand", "concentration": "1 µM", "remaining binding": "100%"}
{"SMILES": "FC(F)(F)Oc1cccc(-c2cnc3ccc(-c4ccncc4)nn23)c1", "observed": "cell-free assay", "method": "competition with immobilised ligand", "concentration": "5 µM", "remaining binding": "82%"}
{"SMILES": "CN(C)c1ncc(F)c(-c2cnn3ncccc23)n1", "observed": "binding", "concentration": "1 µM", "remaining binding": "100%"}
{"SMILES": "CS(=O)(=O)c1cc(C2(NC(=O)c3cncc4c3cnn4-c3ccc(F)cc3)CC2)ccn1", "observed": "cell-free assay", "method": "competition with immobilised ligand", "concentration": "1 µM", "remaining binding": "85%"}
{"SMILES": "CN(C)c1nccc(-c2cnc3ncccn23)n1", "observed": "binding", "concentration": "1 µM", "remaining binding": "90%"}
{"SMILES": "Nc1ncc2c(n1)-c1c([nH]c3ccc(C#CC4CC4)cc13)CCCC2", "observed": "binding", "method": "competition with immobilised ligand", "concentration": "1 µM", "remaining binding": "91%"}
{"SMILES": "O=C(c1ccc(Nc2ncc(Cl)c(-c3ccc(Cl)s3)n2)cc1)N1CCC(N2CCCC2)CC1", "observed": "binding", "method": "competition with immobilised ligand", "concentration": "1 µM", "remaining binding": "81%"}
{"SMILES": "CN(C)c1nccc(-c2cnn3ncccc23)n1", "observed": "binding", "concentration": "1 µM", "remaining binding": "100%"}
{"SMILES": "O=C(NCC1CCOCC1)c1n[nH]cc1NC(=O)c1c(F)cccc1F", "observed": "binding", "method": "competition with immobilised ligand", "concentration": "1 µM", "remaining binding": "88%"}
{"SMILES": "C[C@@H]1CCN(c2nccc(-c3cnn4ncccc34)n2)C1", "observed": "binding", "concentration": "1 µM", "remaining binding": "100%"}
{"SMILES": "Cc1nccc(COC(=O)N2C[C@@H]3[C@@H](CNC(=O)c4ccc5[nH]nnc5c4)[C@@H]3C2)n1", "observed": "binding", "method": "competition with immobilised ligand", "concentration": "1 µM", "remaining binding": "99%"}
{"SMILES": "CC1CCCN1c1nccc(-c2cnn3ncccc23)n1 (stereo not drawn)", "observed": "binding", "concentration": "1 µM", "remaining binding": "100%"}
{"SMILES": "CCCCN(CCCC)C(=O)CN1C[C@@H](c2cc(OC)c3c(c2)OCO3)[C@H](C(=O)O)[C@H]1CC(C)(C)CCC", "observed": "cell-free assay", "method": "competition with immobilised ligand", "concentration": "1 µM", "remaining binding": "100%"}
